Measured values as given in ChEMBL document CHEMBL4406918, “Inhibitory Effects of Multivalent Polypeptides on the Proliferation and Metastasis of Breast Cancer Cells” (ACS Med Chem Lett, 2019).
The source made the active and inactive calls. The rule behind the calls is not given here. Where a SMILES comes first, the peptide text is derived from it. Side-chain parts run from the residue outwards.

Tests used:
4T1 [1] = experiment: Antitumour activity against mouse 4T1 cells xenografted in BALB/c mouse assessed as inhibition in tumor growth at 10 mg/kg administered intratumorally and measured every 3 days for 24 days; type: functional, organism-based
Procedure, shortened: (§1)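 BALB/c mice bearing subcutaneous 4T1 tumours received 6 doses of 10 mg/kg, with equal YSL-monomer molar amounts across compounds and saline as control. Tumour volume growth curves and body weights were tracked. Mean ± SD, n = 5.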

4T1 [2] = experiment: Inhibition of metastasis in mouse 4T1 cells assessed as disruption in F-actin arrangement at 0.2 mM incubated for 24 hrs by Hoechst 33342 staining based confocal laser scanning microscopic method; type: functional, cell-based
Procedure, shortened: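 After 24 h at 0.2 mM, 4T1 cells were stained for F-actin with Alexa Fluor 488 phalloidin and for nuclei with Hoechst 33342, then imaged by fluorescence for cytoskeletal arrangement and cell morphology.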

[3] = target: Matrix metalloproteinase-9 (Mus musculus) (UniProt P41245); experiment: Residual MMP9 activity in mouse 4T1 cells at 0.2 mM incubated for 24 hrs by coomassie brilliant blue staining based gelatin zymography assay relative to control
[4] = Stability in fetal bovine serum assessed as parent compound remaining measured after 12 hrs by RP-HPLC analysis; type: ADME, cell-free, Bos taurus; conditions: cattle, read-out: Stability
Procedure, shortened: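 Peptides incubated in serum, and the fraction of intact YSL was measured over time up to 12 h, including a 4 h point.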

[5] = Toxicity in BALB/c mouse xenografted with mouse 4T1 cells assessed as induction of morphological lesions in spleen at 10 mg/kg administered intratumorally and measured after 24 days by H and E staining based inverted optical microscopic method; type: organism-based; conditions: in vivo, other, 576 h
[6] = Toxicity in BALB/c mouse xenografted with mouse 4T1 cells assessed as induction of morphological lesions in kidney at 10 mg/kg administered intratumorally and measured after 24 days by H and E staining based inverted optical microscopic method; type: organism-based; conditions: in vivo, other, 576 h
4T1 [7] = experiment: Induction of apoptosis in mouse 4T1 cells assessed as viable cells at 0.4 mM incubated for 24 hrs by Annexin V-FITC/PI based FACS analysis (reference value: 92.2%); type: functional; conditions: 4T1, 24 h, read-out: Activity
4T1 [8] = experiment: Induction of cell cycle arrest in mouse 4T1 cells assessed as accumulation at G0/G1 phase at 0.4 mM incubated for 24 hrs by PI staining based flow cytometric analysis (reference value: 37.78%); type: functional
4T1 [9] = experiment: Antiproliferative activity against mouse 4T1 cells at 0.1 mM incubated for 24 hrs by MTT assay; type: functional, cell-based
4T1 [10] = experiment: Antitumour activity against mouse 4T1 cells xenografted in BALB/c mouse assessed as increase in damage of tumor tissue at 10 mg/kg administered intratumorally and measured after 24 days by H and E staining based inverted optical microscopic method; type: functional, organism-based
Procedure, shortened: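 Tumours from 4T1-bearing BALB/c mice given 6 doses of 10 mg/kg (saline control) were sectioned and stained with H&E, plus CD31, Ki-67 and TUNEL.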

4T1 [11] = experiment: Induction of apoptosis in mouse 4T1 cells at 0.8 mM incubated for 24 hrs by PI staining based inverted microscopic method; type: functional, cell-based
Procedure, shortened: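 Live–dead staining of 4T1 cells after 24 h exposure, with PI uptake imaged microscopically. A higher 0.8 mM dose was also tested.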

4T1 [12] = experiment: Induction of cell cycle arrest in mouse 4T1 cells assessed as accumulation at G2/M phase at 0.4 mM incubated for 24 hrs by PI staining based flow cytometric analysis (reference value: 19.82%); type: functional
4T1 [13] = experiment: Antiinvasive activity in mouse 4T1 cells assessed as inhibition of cell invasion at 0.2 mM incubated for 24 hrs by crystal violet staining based matrigel invasion assay relative to control; type: functional; conditions: 4T1, 24 h
Procedure, shortened: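 4T1 cells, Matrigel-coated Transwell invasion with 0.2 mM compound. Invasion rate comes from counting cells on the underside of the Matrigel-coated porous membrane, relative to untreated control. Mean ± SD, n = 3.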

[14] = Toxicity in BALB/c mouse xenografted with mouse 4T1 cells assessed as change in body weight at 10 mg/kg administered intratumorally and measured after 24 days; type: organism-based; conditions: in vivo, other, 576 h; procedure, shortened: as §1
4T1 [15] = experiment: Antitumour activity against mouse 4T1 cells xenografted in BALB/c mouse assessed as reduction in size of lung tumor metastatic nodules at 10 mg/kg administered intratumorally and measured after 24 days by H and E staining based inverted optical microscopic method; type: functional, organism-based
Procedure, shortened: (§2)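 After 6 doses of 10 mg/kg to 4T1 tumour-bearing BALB/c mice (saline control), lungs were photographed whole and examined histopathologically for the number and size of metastatic nodules.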

Erythrocyte = experiment: Hemolytic activity in BALB/c mouse RBC at 3.2 mM incubated for 2 hrs by UV-Vis spectrophotometric analysis; type: ADME, cell-based; conditions: 3200 µM
Procedure, shortened: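 Hemolysis assay on red blood cells with dendrimers up to 3.2 mM. Result is expressed as hemolysis rate, with under 5% taken as acceptable.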

4T1 [16] = experiment: Antiproliferative activity against mouse 4T1 cells assessed as cell death at 0.2 mM incubated for 24 hrs by MTT assay relative to control; type: functional
Procedure, shortened: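 Mouse 4T1 breast cancer cells exposed for 24 h (doses include 0.1 and 0.2 mM), then read by MTT for viability or cell death. Mean ± SD, n = 6.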

4T1 [17] = experiment: Induction of apoptosis in mouse 4T1 cells assessed as early apoptotic cells at 0.4 mM incubated for 24 hrs by Annexin V-FITC/PI based FACS analysis (reference value: 0.76%); type: functional
4T1 [18] = experiment: Inhibition of cell migration in mouse 4T1 cells assessed as wound closure rate at 0.2 mM measured up to 36 hrs by inverted optical microscopic method based wound healing assay (reference value: 82%); type: functional; design: scale not given: the % may be the effect or the level left
4T1 [19] = experiment: Antitumour activity against mouse 4T1 cells xenografted in BALB/c mouse assessed as reduction in number of lung tumor metastatic nodules at 10 mg/kg administered intratumorally and measured after 24 days by H and E staining based inverted optical microscopic method; type: functional, organism-based; procedure, shortened: as §2
4T1 [20] = experiment: Induction of apoptosis in mouse 4T1 cells assessed as necrotic cells at 0.4 mM incubated for 24 hrs by Annexin V-FITC/PI based FACS analysis (reference value: 0.47%); type: functional
4T1 [21] = experiment: Inhibition of cell migration in mouse 4T1 cells assessed as migration frequency at 0.2 mM incubated for 24 hrs by crystal violet staining based transwell assay relative to control; type: functional; design: scale not given: the % may be the effect or the level left
Procedure, shortened: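 4T1 cells, Transwell migration with 24 h exposure to 0.2 mM. Migration rate comes from counting cells on the bottom of the porous membrane. Mean ± SD, n = 3.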

[22] = Toxicity in BALB/c mouse xenografted with mouse 4T1 cells assessed as induction of morphological lesions in heart at 10 mg/kg administered intratumorally and measured after 24 days by H and E staining based inverted optical microscopic method; type: organism-based; conditions: in vivo, other, 576 h
[23] = Toxicity in BALB/c mouse xenografted with mouse 4T1 cells assessed as change in blood urea nitrogen level at 10 mg/kg administered intratumorally and measured after 24 days; type: organism-based; conditions: in vivo, other, 576 h
4T1 [24] = experiment: Induction of apoptosis in mouse 4T1 cells assessed as late apoptotic cells at 0.4 mM incubated for 24 hrs by Annexin V-FITC/PI based FACS analysis (reference value: 6.62%); type: functional
4T1 [25] = experiment: Antitumour activity against mouse 4T1 cells xenografted in BALB/c mouse assessed as increase in number of TUNEL positive cells at 10 mg/kg administered intratumorally and measured after 24 days by H and E staining based inverted optical microscopic method; type: functional, organism-based
Procedure, shortened: (§3)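 BALB/c mice bearing subcutaneous 4T1 tumours received 6 doses at 10 mg/kg body weight, matched for YSL monomer molar amount, with saline as control. Tumour sections were stained for H&E, CD31, Ki-67 and TUNEL. n = 5.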

[26] = Toxicity in BALB/c mouse xenografted with mouse 4T1 cells assessed as change in serum creatinine level at 10 mg/kg administered intratumorally and measured after 24 days; type: organism-based; conditions: in vivo, other, 576 h
4T1 [27] = experiment: Induction of cell cycle arrest in mouse 4T1 cells assessed as accumulation at S phase at 0.4 mM incubated for 24 hrs by PI staining based flow cytometric analysis (Rvb =42.35%); type: functional
[28] = Toxicity in BALB/c mouse xenografted with mouse 4T1 cells assessed as induction of morphological lesions in liver at 10 mg/kg administered intratumorally and measured after 24 days by H and E staining based inverted optical microscopic method; type: organism-based; conditions: in vivo, other, 576 h
4T1 [29] = experiment: Inhibition of metastasis in mouse 4T1 cells assessed as shortening in actin filaments at 0.2 mM incubated for 24 hrs by Hoechst 33342 staining based confocal laser scanning microscopic method; type: functional, cell-based
Procedure, shortened: (§4)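 After 24 h treatment, 4T1 cells were stained with Alexa Fluor 488 phalloidin for F-actin and Hoechst 33342 for nuclei, then imaged by fluorescence microscopy to assess cytoskeleton and cell morphology.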

4T1 [30] = experiment: Antitumour activity against mouse 4T1 cells xenografted in BALB/c mouse assessed as increase in cytotoxic tumor cell death at 10 mg/kg administered intratumorally and measured after 24 days by H and E staining based inverted optical microscopic method; type: functional, organism-based; procedure, shortened: as §3
4T1 [31] = experiment: Inhibition of metastasis in mouse 4T1 cells assessed as formation of pseudopods at 0.2 mM incubated for 24 hrs by SEM analysis; type: functional, cell-based
Procedure, shortened: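 4T1 cells treated 24 h, then imaged by scanning electron microscopy for pseudopod formation. Dendrimers were tested at 0.2 mM and the reference at 10–5 mM.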

4T1 [32] = experiment: Inhibition of metastasis in mouse 4T1 cells assessed as cell shrinkage at 0.2 mM incubated for 24 hrs by Hoechst 33342 staining based confocal laser scanning microscopic method; type: functional; procedure, shortened: as §4

Matrix metalloproteinase-9 (Mus musculus), sequence (P41245 whole entry): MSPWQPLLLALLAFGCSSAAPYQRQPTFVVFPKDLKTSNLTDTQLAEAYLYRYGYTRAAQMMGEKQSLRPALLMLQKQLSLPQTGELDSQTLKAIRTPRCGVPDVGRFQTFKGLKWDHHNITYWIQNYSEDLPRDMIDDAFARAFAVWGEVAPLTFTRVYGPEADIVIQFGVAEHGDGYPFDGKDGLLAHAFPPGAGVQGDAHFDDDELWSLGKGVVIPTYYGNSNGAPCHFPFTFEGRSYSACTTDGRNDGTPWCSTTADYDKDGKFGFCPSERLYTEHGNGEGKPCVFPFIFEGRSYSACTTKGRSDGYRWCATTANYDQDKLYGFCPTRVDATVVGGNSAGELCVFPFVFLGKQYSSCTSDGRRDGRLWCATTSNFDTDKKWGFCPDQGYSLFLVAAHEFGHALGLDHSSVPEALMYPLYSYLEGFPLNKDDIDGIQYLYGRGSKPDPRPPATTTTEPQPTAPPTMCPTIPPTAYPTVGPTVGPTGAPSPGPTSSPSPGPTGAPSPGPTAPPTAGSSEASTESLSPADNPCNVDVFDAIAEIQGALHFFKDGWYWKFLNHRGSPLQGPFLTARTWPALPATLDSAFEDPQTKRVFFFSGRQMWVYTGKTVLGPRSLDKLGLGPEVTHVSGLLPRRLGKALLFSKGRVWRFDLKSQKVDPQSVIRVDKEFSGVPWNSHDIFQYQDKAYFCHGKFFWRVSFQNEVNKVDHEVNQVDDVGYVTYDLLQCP

| SMILES | F-actin disruption (qualitative) (4T1 [2]) | residual activity [3] [%] | remaining at 12 h [4] [%] | Activity [5] | Activity [6] | viability at 400 µM (4T1 [7]) [%] | Activity (4T1 [8]) [%] | Activity (4T1 [9]) | Activity (4T1 [10]) | Activity (4T1 [11]) | Activity (4T1 [12]) [%] | inhibition at 200 µM (4T1 [13]) [%] | Activity [14] | Activity (4T1 [15]) | Activity (Erythrocyte) | Activity (4T1 [16]) [%] | Activity (4T1 [17]) [%] | Activity (4T1 [18]) [%] | Activity (4T1 [19]) | Activity (4T1 [20]) [%] | other results |
| --- | --- | --- | --- | --- | --- | --- | --- | --- | --- | --- | --- | --- | --- | --- | --- | --- | --- | --- | --- | --- | --- |
| COC(=O)[C@H](CCCCNC(=O)[C@H](CC(C)C)NC(=O)[C@H](CO)NC(=O)[C@@H](N)Cc1ccc(O)cc1)NC(=O)[C@H](CC(C)C)NC(=O)[C@H](CO)NC(=O)[C@@H](N)Cc1ccc(O)cc1 (H-YSLK([Leu-Ser-Tyr])-OMe) | Active | 75 | > 80 | Non-Toxic | Non-Toxic | 80.2 | 37.72 | inactive | Active | Active | 15.35 | 70 | Non-Toxic | Active | Non-Toxic | 5 | 0.77 | 79 | Active | 0.26 | Activity (4T1 [1]): Active; Activity (4T1 [21]): 68%; Activity [22]: Non-Toxic; Activity [23]: Non-Toxic; Activity (4T1 [24]): 18.8%; Activity (4T1 [25]): Active; Activity [26]: Non-Toxic; Activity (4T1 [27]): 47.25%; Activity [28]: Non-Toxic |
| COC(=O)[C@H](CCCCNC(=O)[C@H](CCCCNC(=O)[C@H](CC(C)C)NC(=O)[C@H](CO)NC(=O)[C@@H](N)Cc1ccc(O)cc1)NC(=O)[C@H](CC(C)C)NC(=O)[C@H](CO)NC(=O)[C@@H](N)Cc1ccc(O)cc1)NC(=O)[C@H](CCCCNC(=O)[C@H](CC(C)C)NC(=O)[C@H](CO)NC(=O)[C@@H](N)Cc1ccc(O)cc1)NC(=O)[C@H](CC(C)C)NC(=O)[C@H](CO)NC(=O)[C@@H](N)Cc1ccc(O)cc1 | Active | 70 | > 80 | Non-Toxic | Non-Toxic | 77.7 | 38.06 | inactive | Active | Active | 15.31 | 41 | Non-Toxic | Active | Non-Toxic | 10 | 0.7 | 76 | Active | 1.23 | inhibition (4T1 [29]): Active; Activity (4T1 [30]): Active; Activity (4T1 [21]): 39%; Activity [22]: Non-Toxic; inhibition (4T1 [31]): inactive; Activity [23]: Non-Toxic; Activity (4T1 [24]): 20.4%; inhibition (4T1 [32]): Active; Activity (4T1 [25]): Active; Activity [26]: Non-Toxic; Activity (4T1 [27]): 46.98%; Activity [28]: Non-Toxic |
